Measurements published in the array DNA melting data of Ke et al. (doi:10.1101/2024.01.08.574731).

Columns and labels:
[1] = melting temperature; fluorescence melt of hairpins on a sequencing array, two-state fit, raised by 9.35 °C to match UV melts; conditions: sodium 0.088 M
Summary of the method: (§1)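 Library hairpins on a sequenced MiSeq flow cell carried annealed Cy3 and quencher oligos, and their Cy3 fluorescence was imaged in 50 mM Na-HEPES pH 8.0 with 25 mM NaCl, in 2.5 °C steps up to 60 °C. Signals were normalised to Cy3 before quenching and to control constructs. Melting temperature and folding enthalpy were obtained from bootstrapped two-state fits, combined by inverse-variance weighting across four replicates, and the fitted temperatures were then raised by 9.35 °C to match UV melts.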

[2] = folding enthalpy; higher = less favourable; fluorescence melt of hairpins on a sequencing array, two-state fit; conditions: sodium 0.088 M
Summary of the method: as §1

Sequence	Tm [1] [°C]	folding enthalpy [2] [kcal/mol]
GCGGCGACGAAAGTCCGC (((..(((....))))))	55.6	-17.8
GTTCCTCGAAAGAGCAAC (((.(((....))).)))	29.4	-14.3
GAAGTTGGAAACAACCTC ((.((((....)))).))	27.4	-15
TATTCGAAAGAATA (((((....)))))	36.7	-14.3
GGCTCTCGAAAGAGCGCC (((.(((....))).)))	56.4	-34.6
GGGAGTGGAAACGTTCCC ((((..(....)..))))	36.2	-16.5
GTATTGCGAAAGCATAC (((.(((....))))))	45	-12.2
GGGGAAGAAATTCCCC ((((((....))))))	57.1	-30.8
GCGTTACAACGC ((((....))))	58.6	-26.4
GATCCAGTCTGGATC ((((((...))))))	55.1	-38.1
GGACTTCGAAAGAATTCC (((.(((....))).)))	36.8	-31.9
GTACAGGGAAACTTGTAC (((((.(....).)))))	39.8	-30.4
CGAACTCGGAAACGATCG (((..(((....))))))	22.9	-16.3
GGAAACCGAAAGGTGTCC (((.(((....))).)))	52.4	-31.1
GGTTCCCGAAAGGGACC (((.(((....))))))	59.9	-23
GCTGACGAAAGTCAGAGC ((((((....)))..)))	55.8	-13.4
GGTCGACGAAAGTCCACC (((.(((....))).)))	43.9	-25.6
GTCCCACGAAAGTGCGAC (((.(((....))).)))	46.5	-24.9
GATCTGAGACAGATC ((((((...))))))	46.8	-42.3
GCTAATGGAAACACTAGC ((((.((....)).))))	31.2	-23.9
CGTTCTCGGAAACGAACG (((..(((....))))))	35.8	-19.2
GGACGCGAAAGCGAATCC ((((((....)))..)))	36.5	-13.5
GCCCAGCGAAAGCAAGGC (((..((....))..)))	56.9	-18.5
GGCATTGGAAACGATGCC (((((.(....).)))))	55.6	-42.5

Sequence	Tm [1] [°C]	folding enthalpy [2] [kcal/mol]
GCGTCCGAAAGGAGGCGC ((((((....)))..)))	67.5	-36.3
GGGCCAGGAAACTGGTCC ((.((((....)))).))	61.9	-35
GCTAGGCGAAAGCGTGGC ((.(.((....)).).))	49.8	-19.5
GATTACGAAAGTATATC ((((((....))).)))	32.9	-17.1
GATCTAACCTTAGATC ((((((....))))))	42.2	-39.6
GATCGGTGATCCGATC ((((((....))))))	56.8	-41.2
GCGGTCGAAAGACGTCGC ((((((....)))..)))	50.5	-23.7
GAGGTAGGAAACTACCTC (((((((....)))))))	60	-37.2
GTCTGCGAAAGCACAGAC ((((((....)))..)))	46.3	-18.6
GAGAACCCGAAAGGGCTC (((..(((....))))))	34.9	-13.9
GCGTGTTGACGC ((((....))))	55	-23.9
GGGGTTGGAAACAACTCC ((.((((....)))).))	51.3	-37.5
GGGACTGGAAACAGTCCC (((((((....)))))))	69	-37.8
CGCACCCGGAAACGGGCG (((..(((....))))))	46.1	-12
GCGAAGGTTCGC ((((....))))	50.4	-20.8
GTCTAGTCGAAAGACGAC (((..(((....))))))	39.4	-14.3
GAATGCGGAAACGCATTC (((((((....)))))))	67.5	-39.1
GTGGTCGGAAACGGCCAC ((((.((....)).))))	63.5	-33.7
GGTACGTCGAAAGACACC (((..(((....))))))	33.3	-9.89
TAGATGAAAATCTA (((((....)))))	26.1	-10.1
GATCAATCTCTTGATC ((((((....))))))	43.2	-30.1
GATCACTAAGTGATC ((((((...))))))	55.2	-33.9
GTGAGCTCGAAAGAGCAC (((..(((....))))))	65	-9.96
GCATTAGAAATAATGC ((((((....))))))	48.2	-24.5

Sequence	Tm [1] [°C]	folding enthalpy [2] [kcal/mol]
GCCGCAGGAAACTGCAGC ((.((((....)))).))	49	-19
GGGTGAGAAATCACCC ((((((....))))))	61.6	-37.1
GGGTTGTCGAAAGACCCC (((..(((....))))))	42.7	-20.5
GCAGCAACGAAAGTTTGC (((..(((....))))))	35.8	-17.1
GCGGTTGGAAACGACCGC (((((.(....).)))))	62.9	-48.8
GATAGCGAAAGCTAAATC ((((((....)))..)))	27.7	-8.92
GCACCGGGAAACCGACGC ((..(((....)))..))	38	-24.1
GAATTGCGAAAGCACTTC (((.(((....))).)))	40.7	-21.1
GGTATTGGAAACAGTACC ((((.((....)).))))	39.6	-32.2
GATCAGGACTCTGATC ((((((....))))))	55.6	-40.6
GATCATAGCATGATC ((((((...))))))	49.9	-37
GGCGCCACGAAAGTGGCC (((..(((....))))))	48.8	-6.73
GATCCTGGTCAGGATC ((((((....))))))	55.5	-41.8
GGAGTGAAAACTCC (((((....)))))	54.8	-27.2
GTTCTTGGAAACAAGGAC ((.((((....)))).))	44.6	-23.9
GCGACGCGAAAGCTCCGC (((..((....))..)))	50.6	-20.2
GCAATGCGAAAGCTATGC (((..((....))..)))	50.6	-20.4
GATCTCAACAGAGATC ((((((....))))))	54.9	-44.3
GCTTAGCGAAAGCGAGGC ((.(.((....)).).))	51.8	-15.4
GATCCGAATGCGGATC ((((((....))))))	54.1	-37.8
GATCGCCAACGCGATC ((((((....))))))	62.9	-36.6
GATCGCCATTGCGATC ((((((....))))))	67.5	-38
GTAGGAGGAAACTCTTAC (((.(((....))).)))	34.8	-17.8
GCGACTCATCGC ((((....))))	49	-24.5

Sequence	Tm [1] [°C]	folding enthalpy [2] [kcal/mol]
GTGGTGGCGAAAGCCCAC (((..(((....))))))	53.5	-14.8
GATCCCCACTGGGATC ((((((....))))))	62.2	-35.3
GCAGGGGAAACCCTGC ((((((....))))))	68.1	-34.9
GTCAGTGGAAACATTGGC (.((.((....)).)).)	30.6	-26.2
GATCGTGGGTACGATC ((((((....))))))	55.3	-37.6
GGTGCACGAAAGTGGACC (((.(((....))).)))	65.7	-38.1
GTCAAGAAATTGAC (((((....)))))	40.8	-21.6
GGTCCAGGAAACTGGATC (.(((((....))))).)	49.7	-32.1
GGGCATTCGAAAGAACCC (((..(((....))))))	29.5	-14.2
GTCATCCGAAAGGAGGAC (((.(((....))).)))	58.6	-36.3
GCGTACTGACGC ((((....))))	52.4	-21.9
GACACCCCGAAAGGGGTC (((..(((....))))))	37.7	-6.64
GATCGTAGGCACGATC ((((((....))))))	54.2	-37
GTGGGCGAAAGCCGCAC ((((((....))).)))	55.4	-13.8
GGCGCCGAAAGGCTGCC ((((((....))).)))	67.1	-19.4
GCCAGCGGAAACGCCGGC (((.(((....))).)))	57.1	-26.3
GCAGGGCGAAAGCGCCGC ((.(.((....)).).))	52.6	-15.7
GACTAGCGAAAGCTCGTC (((.(((....))).)))	48	-19.1
GTACTACGAAAGTAATAC (((.(((....))).)))	29.8	-15.2
GGGTTGCCGAAAGGCCCC (((..(((....))))))	48.4	-14.5
GTGACCGGAAACGGCCAC (((.(((....))).)))	54.2	-39
